Residue numbers refer to the chain shown, from its start. Numbers in names are those of the source.
B1: GLP: G9a-like protein, wild-type (protein)
chain: MAAADAEAVPARGEPQQDCCVKTELLGEETPMAADEGSAEKQAGEAHMAADGETNGSCENSDASSHANAAKHTQDSARVNPQDGTNTLTRIAENGVSERDSEAAKQNHVTADDFVQTSVIGSNGYILNKPALQAQPLRTTSTLASSLPGHAAKTLPGGAGKGRTPSAFPQTPAAPPATLGEGSADTEDRKLPAPGADVKVHRARKTMPKSVVGLHAASKDPREVREARDHKEPKEEINKNISDFGRQQLLPPFPSLHQSLPQNQCYMATTKSQTACLPFVLAAAVSRKKKRRMGTYSLVPKKKTKVLKQRTVIEMFKSITHSTVGSKGEKDLGASSLHVNGESLEMDSDEDDSEELEEDDGHGAEQAAAFPTEDSRTSKESMSEADRAQKMDGESEEEQESVDTGEEEEGGDESDLSSESSIKKKFLKRKGKTDSPWIKPARKRRRRSRKKPSGALGSESYKSSAGSAEQTAPGDSTGYMEVSLDSLDLRVKGILSSQAEGLANGPDVLETDGLQEVPLCSCRMETPKSREITTLANNQCMATESVDHELGRCTNSVVKYELMRPSNKAPLLVLCEDHRGRMVKHQCCPGCGYFCTAGNFMECQPESSISHRFHKDCASRVNNASYCPHCGEESSKAKEVTIAKADTTSTVTPVPGQEKGSALEGRADTTTGSAAGPPLSEDDKLQGAASHVPEGFDPTGPAGLGRPTPGLSQGPGKETLESALIALDSEKPKKLRFHPKQLYFSARQGELQKVLLMLVDGIDPNFKMEHQNKRSPLHAAAEAGHVDICHMLVQAGANIDTCSEDQRTPLMEAAENNHLEAVKYLIKAGALVDPKDAEGSTCLHLAAKKGHYEVVQYLLSNGQMDVNCQDDGGWTPMIWATEYKHVDLVKLLLSKGSDINIRDNEENICLHWAAFSGCVDIAEILLAAKCDLHAVNIHGDSPLHIAARENRYDCVVLFLSRDSDVTLKNKEGETPLQCASLNSQVWSALQMSKALQDSAPDRPSPVERIVSRDIARGYERIPIPCVNAVDSEPCPSNYKYVSQNCVTSPMNIDRNITHLQYCVCIDDCSSSNCMCGQLSMRCWYDKDGRLLPEFNMAEPPLIFECNHACSCWRNCRNRVVQNGLRARLQLYRTRDMGWGVRSLQDIPPGTFVCEYVGELISDSEADVREEDSYLFDLDNKDGEVYCIDARFYGNVSRFINHHCEPNLVPVRVFMAHQDLRFPRIAFFSTRLIEAGEQLGFDYGERFWDIKGKLFSCRCGSPKCRHSSAALAQRQASAAQEAQEDGLPDTSSAAAADPL
modifications: left off: HA, end not stated, kept
B2: G9a: H3K9 methyltransferase G9a (protein, UniProt Q96KQ7 2-1210, looked up)
Histone-lysine …: AAAAGAAAAAAAEGEAPAEMGALLLEKETRGATERVHGSLGDTPRSEETLPKATPDSLEPAGPSSPASVTVTVGDEGADTPVGATPLIGDESENLEGDGDLRGGRILLGHATKSFPSSPSKGGSCPSRAKMSMTGAGKSPPSVQSLAMRLLSMPGAQGAAAAGSEPPPATTSPEGQPKVHRARKTMSKPGNGQPPVPEKRPPEIQHFRMSDDVHSLGKVTSDLAKRRKLNSGGGLSEELGSARRSGEVTLTKGDPGSLEEWETVVGDDFSLYYDSYSVDERVDSDSKSEVEALTEQLSEEEEEEEEEEEEEEEEEEEEEEEEDEESGNQSDRSGSSGRRKAKKKWRKDSPWVKPSRKRRKREPPRAKEPRGVNGVGSSGPSEYMEVPLGSLELPSEGTLSPNHAGVSNDTSSLETERGFEELPLCSCRMEAPKIDRISERAGHKCMATESVDGELSGCNAAILKRETMRPSSRVALMVLCETHRARMVKHHCCPGCGYFCTAGTFLECHPDFRVAHRFHKACVSQLNGMVFCPHCGEDASEAQEVTIPRGDGVTPPAGTAAPAPPPLSQDVPGRADTSQPSARMRGHGEPRRPPCDPLADTIDSSGPSLTLPNGGCLSAVGLPLGPGREALEKALVIQESERRKKLRFHPRQLYLSVKQGELQKVILMLLDNLDPNFQSDQQSKRTPLHAAAQKGSVEICHVLLQAGANINAVDKQQRTPLMEAVVNNHLEVARYMVQRGGCVYSKEEDGSTCLHHAAKIGNLEMVSLLLSTGQVDVNAQDSGGWTPIIWAAEHKHIEVIRMLLTRGADVTLTDNEENICLHWASFTGSAAIAEVLLNARCDLHAVNYHGDTPLHIAARESYHDCVLLFLSRGANPELRNKEGDTAWDLTPERSDVWFALQLNRKLRLGVGNRAIRTEKIICRDVARGYENVPIPCVNGVDGEPCPEDYKYISENCETSTMNIDRNITHLQHCTCVDDCSSSNCLCGQLSIRCWYDKDGRLLQEFNKIEPPLIFECNQACSCWRNCKNRVVQSGIKVRLQLYRTAKMGWGVRALQTIPQGTFICEYVGELISDAEADVREDDSYLFDLDNKDGEVYCIDARYYGNISRFINHLCDPNIIPVRVFMLHQDLRFPRIAFFSSRDIRTGEELGFDYGDRFWDIKSKYFTCQCGSEKCKHSAEAIALEQSRLARLDPHPELLPELGSLPPVNT
B3: G9a double mutant (Y1067V/Y1154F): G9a double mutant coexpressed with hDNMT3A (protein, UniProt Q96KQ7 2-1210, looked up, variant Y1067V Y1154F)
Histone-lysine …: B2 Histone-lysine … with Y1066V, Y1153F
B4: GLP–N: N-terminal fragment of GLP (residues 191–280) containing K205 (protein)
chain: LPAPGADVKVHRARKTMPKSVVGLHAASKDPREVREARDHKEPKEEINKNISDFGRQQLLPPFPSLHQSLPQNQCYMATTKSQTACLPFV
modifications: left off: GST, end not stated, kept
B5: GLP–N K205R: methylation deficient K205R mutant of GLP–N (protein, UniProt Q9H9B1 191-280, looked up, variant K205R)
chain: B4 chain with K15R
B6: GLP–N K205-methylated: GLP–N methylated in vitro at K205 (protein, UniProt Q9H9B1 191-280, looked up, fragment)
chain: B4 chain
modifications: K205 methylated
B7: GLP K205R: HA–GLP K205R mutant (protein)
chain: B1 chain with K205R
modifications: left off: HA, end not stated, kept
B8: GLP K199R: HA–GLP K199R mutant (protein)
chain: B1 chain with K199R
modifications: left off: HA, end not stated, kept
B9: GLP K209R: HA–GLP K209R mutant (protein)
chain: B1 chain with K209R
modifications: left off: HA, end not stated, kept

Key:
[1] = tested on: hDNMT3A K47 methylation in 293T cells; assay: Methylation in 293T cells; type: cell-based, human; conditions: coexpression in 293T cells, metabolic labelling with 3H-Met or western blot
In short: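 GLP stable knockdown 293T cells expressed Myc-hDNMT3A (WT or K47R), with or without Flag-GLP or G9a, for 36 h. Cells were starved 30 min in methionine-free medium with cycloheximide (100 μg ml−1) and chloramphenicol (40 μg ml−1), then labelled 4 h with 10 μCi ml−1 L-[methyl-3H]methionine. Myc-hDNMT3A was immunoprecipitated with anti-Myc, washed with 600 mM NaCl IPH buffer, and detected by autoradiography.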

GLP catalytic SET domain = GLP catalytic SET domain (Homo sapiens, UniProt Q9H9B1); assay: In vitro methylation assay with GLP catalytic SET domain; type: biochemical; conditions: [methyl-3H]AdoMet, SDS–PAGE and fluorography / autoradiogram
In short: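 E. coli-expressed hG9a or hGLP SET domain (1.6 μM) was incubated with 13.0 μM substrate (mDnmt3a N-terminal fragments or other GST-tagged proteins) and 2.8 μM [methyl-3H]AdoMet in 20 mM Tris–HCl pH 8.5 at 30 °C for 8 min. Products were resolved by SDS–PAGE and detected by fluorography/autoradiography.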

MPP8–W80A = assay: GST pull-down of GLP–N with MPP8-W80A; type: binding; conditions: in vitro translated 35S–MPP8–W80A
In short: (§1)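 GST–hGLP–N (residues 191–280, WT or K205R; 3 μg) was premethylated with 3 μg 6xHis–hGLP–SET (residues 955–1,298) and 1.5 mM AdoMet at 30 °C for 2 h. It was immobilised on glutathione agarose (4 °C, 1 h, 1 M NaCl buffer) and washed. Beads were incubated with in vitro translated 35S-labelled full-length MPP8 (WT or W80A) at 4 °C for 2 h, washed with 300 mM NaCl binding buffer, and analysed by SDS–PAGE autoradiography. Input was 5%.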

MPP8 = assay: In vitro GST pull-down of GLP–N with in vitro translated MPP8; type: binding; conditions: GST–GLP–N (residues 191–280), in vitro translated 35S–MPP8, autoradiography
In short: as §1

[2] = tested on: MPP8–GLP interaction in 293T cells; assay: Co-immunoprecipitation of MPP8 and GLP in 293T cells; type: cell-based, human
In short: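 293T cells (parental, or MPP8 stable knockdown for the chromodomain W80A mutant) were cotransfected with Flag-MPP8 and HA-GLP (WT, K199R, K205R or K209R) for 48 h. Lysates were immunoprecipitated with 1 μg anti-HA or anti-Flag on protein-G agarose, washed with IPH containing 300 or 600 mM NaCl, and analysed by western blot. Input was 5%.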

Row | Molecule | methylation of hDNMT3A in cells [1] | interaction with MPP8–W80A in GST pull-down (MPP8–W80A) | MPP8–GLP interaction in cells [2] | further results
1 | B1 | markedly increased | – | – | –
2 | B2 | markedly increased | – | – | –
3 | B3 | failed to methylate K47 | – | – | –
4 | B4 | – | no interaction was observed | – | methylation by GLP (GLP catalytic SET domain): is methylated in vitro by recombinant GLP–SET domain; interaction with MPP8 in GST pull-down (MPP8): a robust direct interaction between GLP–N and MPP8 was observed only when K205 methylation occurs
5 | B5 | – | no interaction was observed | – | methylation by GLP (GLP catalytic SET domain): completely abolishes this GLP-catalyzed methylation; interaction with MPP8 in GST pull-down (MPP8): completely lost the interaction with MPP8
6 | B6 | – | no interaction was observed | – | –
7 | B7 | – | – | impairs GLP–MPP8 interaction in cells | –
8 | B8 | – | – | had little effect | –
9 | B9 | – | – | had little effect | –
